From ChEMBL document CHEMBL4364301 (Eur J Med Chem, 2019)
Calls of active or inactive are those of the source. No cut-off for these calls is given here.

Assays:
MCF7 [1] = experiment: Antiproliferative activity against human MCF7 cells assessed as T/C value at 3.2 x 10^1 uM incubated for 96 hrs by propidium iodide based 2D monolayer assay; format: functional
MCF7 [2] = experiment: Antiproliferative activity against human MCF7 cells assessed as reduction in cell growth incubated for 96 hrs by propidium iodide based 2D monolayer assay; format: functional; details: MCF7, 96 h
MCF7 [3] = experiment: Antiproliferative activity against human MCF7 cells assessed as T/C value at 1 uM incubated for 96 hrs by propidium iodide based 2D monolayer assay; format: functional
MCF7 [4] = experiment: Antiproliferative activity against human MCF7 cells assessed as T/C value at 1 x 10^-2 uM incubated for 96 hrs by propidium iodide based 2D monolayer assay; format: functional
MCF7 [5] = experiment: Antiproliferative activity against human MCF7 cells assessed as T/C value at 1 x 10^-1 uM incubated for 96 hrs by propidium iodide based 2D monolayer assay; format: functional
MCF7 [6] = experiment: Antiproliferative activity against human MCF7 cells assessed as T/C value at 3.2 x 10^-1 uM incubated for 96 hrs by propidium iodide based 2D monolayer assay; format: functional
CWR22R [7] = experiment: Antitumor activity against human 22Rv1 cells xenografted in NMRI mouse assessed as inhibition of tumor growth by measuring T/C value at 100 mg/kg, ip administered for 16 days and measured on day 14; format: functional
How it was run: (§1)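 Male NMRI nu/nu mice carried hind-flank 22Rv1 implants and were randomised at 80–200 mm³ tumour volume. Compound was given i.p. at 100 mg/kg/day as 16–18 daily doses in 10% EtOH, 10% Cremophor EL, 5% dextrose; vehicle controls were treated likewise. Tumours were measured by two-dimensional caliper twice weekly and reported as relative tumour volume. T/C was taken from group medians; doubling and quadrupling times were derived from tumour volume.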

CWR22R [8] = experiment: Antitumor activity against human 22Rv1 cells xenografted in NMRI mouse assessed as tumor volume doubling time at 100 mg/kg, ip administered for 16 days (reference value: 2.7 day); format: functional; how it was run: as §1
CWR22R [9] = experiment: Antitumor activity against human 22Rv1 cells xenografted in NMRI mouse assessed as reduction of tumor volume at 100 mg/kg, ip administered for 16 days and measured on day 20; format: functional, organism-based; how it was run: as §1
[10] = Toxicity in NMRI mouse xenografted with human 22Rv1 cells assessed as survival rate at 100 mg/kg, ip administered for 16 days and measured on day 40; format: organism-based; details: in vivo
How it was run: (§2)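 Male NMRI nu/nu 22Rv1-xenograft mice were dosed i.p. at 100 mg/kg/day for 16–18 daily doses in 10% EtOH, 10% Cremophor EL, 5% dextrose vehicle. Body weight was recorded to assess tolerance, and adjusted survival and group median body weight loss were reported.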

CWR22R [11] = experiment: Antitumor activity against human 22Rv1 cells xenografted in NMRI mouse assessed as tumor volume quadrupling time at 100 mg/kg, ip administered for 16 days (reference value: 6.2 day); format: functional; how it was run: as §1
[12] = Toxicity in NMRI mouse xenografted with human 22Rv1 cells assessed as body weight loss at 100 mg/kg, ip administered for 16 days and measured on day 40; format: organism-based; details: in vivo, 384 h; how it was run: as §2
[13] = Toxicity in ip dosed NMRI nu/nu mouse assessed as maximum tolerated dose; format: organism-based; details: in vivo
CWR22R [14] = experiment: Antitumor activity against human 22Rv1 cells xenografted in NMRI mouse assessed as reduction of tumor volume at 100 mg/kg, ip administered for 16 days and measured on day 10; format: functional, organism-based; how it was run: as §1
Androgen receptor = target: T1, Androgen receptor (Rattus norvegicus, UniProt P15207); experiment: Antagonist activity at GAL4-DBD fused rat androgen receptor expressed in UAS-bla 293 cells assessed as reduction in R1881-induced activation incubated for 16 hrs followed by fluorescence substrate addition and measured after 2 hrs by beta lactamase reporter gene assay; format: cell-based
T1 sequence (P15207 whole entry): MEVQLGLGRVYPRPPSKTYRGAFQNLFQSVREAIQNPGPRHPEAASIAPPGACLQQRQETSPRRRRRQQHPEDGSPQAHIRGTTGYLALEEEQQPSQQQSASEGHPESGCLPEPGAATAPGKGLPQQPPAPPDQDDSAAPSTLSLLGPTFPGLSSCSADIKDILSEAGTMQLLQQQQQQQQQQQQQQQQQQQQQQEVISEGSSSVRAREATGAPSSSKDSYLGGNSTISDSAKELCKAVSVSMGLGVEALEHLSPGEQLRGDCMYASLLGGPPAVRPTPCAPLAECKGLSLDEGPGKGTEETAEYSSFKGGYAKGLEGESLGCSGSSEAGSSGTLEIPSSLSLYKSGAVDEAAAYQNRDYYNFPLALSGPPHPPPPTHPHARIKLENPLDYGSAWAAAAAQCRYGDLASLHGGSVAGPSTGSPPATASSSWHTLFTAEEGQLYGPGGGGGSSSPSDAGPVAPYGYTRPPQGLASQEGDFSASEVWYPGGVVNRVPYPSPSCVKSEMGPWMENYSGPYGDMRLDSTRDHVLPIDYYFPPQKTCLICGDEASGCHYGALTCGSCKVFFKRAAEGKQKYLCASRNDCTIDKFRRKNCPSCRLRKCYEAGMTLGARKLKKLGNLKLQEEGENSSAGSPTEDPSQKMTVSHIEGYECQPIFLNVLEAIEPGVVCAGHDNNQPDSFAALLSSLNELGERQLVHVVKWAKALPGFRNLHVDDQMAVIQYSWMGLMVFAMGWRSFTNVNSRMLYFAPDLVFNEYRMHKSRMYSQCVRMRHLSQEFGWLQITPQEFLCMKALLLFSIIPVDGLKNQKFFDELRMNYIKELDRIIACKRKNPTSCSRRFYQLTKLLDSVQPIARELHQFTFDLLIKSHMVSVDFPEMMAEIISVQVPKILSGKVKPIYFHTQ

Compound | T/C (MCF7 [1]) [%] | IC50 (MCF7 [2]) [µM] | IC70 (MCF7 [2]) [µM] | T/C (MCF7 [3]) [%] | T/C (MCF7 [4]) [%] | T/C (MCF7 [5]) [%] | T/C (MCF7 [6]) [%] | IC50 (Androgen receptor) [µM] | other results
CC(O)(CSc1cc(C(F)(F)F)cc(C(F)(F)F)c1)C(=O)Nc1cccc(C(F)(F)C(F)(F)F)c1 (racemic) | 10 | 8.52 | 10.8 | 119 | 115 | 111 | 121 | – | –
CC(O)(COc1ccc(C(F)(F)C(F)(F)F)cc1)C(=O)Nc1cc(C(F)(F)F)cc(C(F)(F)F)c1 (racemic) | 3 | 4.01 | 6.15 | 115 | 100 | 116 | 118 | – | –
CC(O)(COc1ccc(S(F)(F)(F)(F)F)cc1)C(=O)Nc1cc(C(F)(F)F)cc(C(F)(F)F)c1 (racemic) | – | – | – | – | – | – | – | – | T/C (CWR22R [7]): 43.9%; Time (CWR22R [8]): 6.7 days; Activity (CWR22R [9]): Active; survival at 384 h [10]: 100%; Time (CWR22R [11]): 14.3 days; Activity [12]: Non-Toxic; MTD [13]: 100 mg/kg; Activity (CWR22R [14]): Active
CC(O)(COc1cccc(S(F)(F)(F)(F)F)c1)C(=O)Nc1ccc([N+](=O)[O-])c(C(F)(F)F)c1 (racemic) | – | – | – | – | – | – | – | 0.54 | –
CC(O)(COc1ccccc1C(F)(F)F)C(=O)Nc1ccc(S(F)(F)(F)(F)F)cc1 (racemic) | – | – | – | – | – | – | – | 1.81 | –
